Source: ChEMBL document CHEMBL4725492, “Dioxane-Linked Amide Derivatives as Novel Bacterial Topoisomerase Inhibitors against Gram-Positive Staphylococcus aureus” (ACS Med Chem Lett, 2020)
In brackets after ≈: the same amount, converted by molar mass. Activity calls are given as the source filed them. The rule behind the calls is not given here.

Legend:
[1] = test system: Staphylococcus aureus; experiment: Antibacterial activity against Staphylococcus aureus D83N by CLSI based agar dilution method; type: functional
[2] = test system: Staphylococcus aureus; experiment: Antibacterial activity against Staphylococcus aureus USA300 by CLSI based agar dilution method; type: functional
[3] = test system: Staphylococcus aureus; experiment: Antibacterial activity against Staphylococcus aureus 3527 by CLSI based agar dilution method; type: functional
[4] = test system: Staphylococcus aureus; experiment: Antibacterial activity against Staphylococcus aureus ATCC 29213 by CLSI based agar dilution method; type: functional
[5] = test system: K562; experiment: Growth inhibition of human K562 cells incubated for 48 hrs by sulforhodamine B assay; type: functional
[6] = biological target: Topoisomerase IV (Staphylococcus aureus, UniProt P0C1S7+P0C1U9); experiment: (§1) Inhibition of Staphylococcus aureus topoisomerase-4 assessed as reduction in decatenation of kinetoplast DNA agarose gel electrophoresis method; type: protein-complex assay
Sequence of Topoisomerase IV (Staphylococcus aureus, UniProt P0C1S7+P0C1U9) (P0C1U9 whole entry): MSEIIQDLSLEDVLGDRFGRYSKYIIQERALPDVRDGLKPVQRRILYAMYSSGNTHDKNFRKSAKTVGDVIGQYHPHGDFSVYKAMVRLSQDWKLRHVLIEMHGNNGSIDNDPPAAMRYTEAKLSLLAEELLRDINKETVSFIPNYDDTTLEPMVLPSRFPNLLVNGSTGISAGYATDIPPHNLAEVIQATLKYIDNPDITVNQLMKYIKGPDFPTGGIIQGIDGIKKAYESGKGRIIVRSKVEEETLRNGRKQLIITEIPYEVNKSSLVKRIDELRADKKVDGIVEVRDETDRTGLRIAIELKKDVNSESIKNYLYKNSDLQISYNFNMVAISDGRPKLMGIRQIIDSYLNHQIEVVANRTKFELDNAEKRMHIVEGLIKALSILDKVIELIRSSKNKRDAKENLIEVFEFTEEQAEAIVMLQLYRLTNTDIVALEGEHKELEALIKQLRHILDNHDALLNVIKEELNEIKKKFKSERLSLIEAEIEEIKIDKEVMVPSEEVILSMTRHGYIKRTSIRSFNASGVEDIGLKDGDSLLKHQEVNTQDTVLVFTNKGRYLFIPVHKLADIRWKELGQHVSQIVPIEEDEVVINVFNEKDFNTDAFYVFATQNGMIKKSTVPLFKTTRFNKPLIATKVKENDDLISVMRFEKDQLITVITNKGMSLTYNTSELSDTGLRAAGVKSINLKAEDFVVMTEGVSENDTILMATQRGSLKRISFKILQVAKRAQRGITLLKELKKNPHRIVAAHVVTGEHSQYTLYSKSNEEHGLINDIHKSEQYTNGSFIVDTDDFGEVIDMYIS
Sequence of Topoisomerase IV (Staphylococcus aureus, UniProt P0C1S7+P0C1U9) (P0C1S7 whole entry): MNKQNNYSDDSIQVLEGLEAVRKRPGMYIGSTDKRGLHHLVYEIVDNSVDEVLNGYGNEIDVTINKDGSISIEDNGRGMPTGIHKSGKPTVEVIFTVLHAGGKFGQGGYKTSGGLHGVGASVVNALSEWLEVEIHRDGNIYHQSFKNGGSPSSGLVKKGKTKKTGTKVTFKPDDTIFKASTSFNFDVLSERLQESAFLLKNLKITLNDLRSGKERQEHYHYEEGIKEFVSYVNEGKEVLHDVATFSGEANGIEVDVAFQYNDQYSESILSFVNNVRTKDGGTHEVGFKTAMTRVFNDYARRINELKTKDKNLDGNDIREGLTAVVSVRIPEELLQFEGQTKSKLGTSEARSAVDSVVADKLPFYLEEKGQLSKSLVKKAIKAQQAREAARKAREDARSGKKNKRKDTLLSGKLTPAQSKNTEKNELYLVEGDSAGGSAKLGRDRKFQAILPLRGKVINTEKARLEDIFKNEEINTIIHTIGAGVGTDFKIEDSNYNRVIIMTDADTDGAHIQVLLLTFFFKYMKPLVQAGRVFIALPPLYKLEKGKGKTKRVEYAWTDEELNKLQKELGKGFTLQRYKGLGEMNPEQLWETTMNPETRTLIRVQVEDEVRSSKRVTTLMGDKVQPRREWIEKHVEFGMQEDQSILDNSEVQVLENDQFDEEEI

[7] = biological target: DNA gyrase (Staphylococcus aureus, UniProt P0A0K8+P20831); experiment: Inhibition of Staphylococcus aureus DNA gyrase using relaxed pBR322 as substrate by gel electrophoresis; type: protein-complex assay
[8] = biological target: Voltage-gated inwardly rectifying potassium channel KCNH2 (Homo sapiens, UniProt Q12809); experiment: Inhibition of human ERG; conditions: human
Sequence of Voltage-gated inwardly rectifying potassium channel KCNH2 (Q12809 whole entry): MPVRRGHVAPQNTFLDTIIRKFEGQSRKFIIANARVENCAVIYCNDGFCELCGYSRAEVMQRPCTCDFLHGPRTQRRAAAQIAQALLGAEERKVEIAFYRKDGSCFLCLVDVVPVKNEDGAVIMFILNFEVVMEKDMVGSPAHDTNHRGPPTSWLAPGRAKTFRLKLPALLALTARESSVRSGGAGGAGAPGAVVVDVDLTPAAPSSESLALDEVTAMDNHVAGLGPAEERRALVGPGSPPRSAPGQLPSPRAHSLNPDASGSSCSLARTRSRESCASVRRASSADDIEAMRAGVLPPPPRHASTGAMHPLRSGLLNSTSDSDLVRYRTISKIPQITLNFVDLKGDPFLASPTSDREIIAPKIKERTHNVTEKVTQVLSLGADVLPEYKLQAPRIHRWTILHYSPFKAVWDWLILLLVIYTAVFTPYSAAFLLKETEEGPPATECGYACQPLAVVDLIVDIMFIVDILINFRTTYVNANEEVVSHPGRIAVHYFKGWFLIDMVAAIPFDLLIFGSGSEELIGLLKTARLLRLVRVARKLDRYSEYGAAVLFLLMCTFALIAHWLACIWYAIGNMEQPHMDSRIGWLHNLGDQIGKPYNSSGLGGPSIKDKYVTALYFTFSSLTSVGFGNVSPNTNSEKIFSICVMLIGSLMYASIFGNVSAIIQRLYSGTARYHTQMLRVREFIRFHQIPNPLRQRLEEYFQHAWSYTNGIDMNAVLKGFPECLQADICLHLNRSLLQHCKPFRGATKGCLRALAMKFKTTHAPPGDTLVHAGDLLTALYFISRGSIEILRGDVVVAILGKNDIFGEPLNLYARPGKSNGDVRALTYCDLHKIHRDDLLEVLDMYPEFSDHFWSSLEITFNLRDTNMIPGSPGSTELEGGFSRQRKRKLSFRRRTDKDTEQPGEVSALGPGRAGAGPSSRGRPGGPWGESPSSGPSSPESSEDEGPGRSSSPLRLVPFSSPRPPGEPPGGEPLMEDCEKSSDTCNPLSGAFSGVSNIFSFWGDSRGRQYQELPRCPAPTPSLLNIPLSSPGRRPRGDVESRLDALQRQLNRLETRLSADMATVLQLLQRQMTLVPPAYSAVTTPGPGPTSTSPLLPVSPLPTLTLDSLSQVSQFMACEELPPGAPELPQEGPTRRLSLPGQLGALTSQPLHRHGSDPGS

[9] = Growth inhibition of human K/VP.5 cells incubated for 48 hrs by sulforhodamine B assay; type: functional
[10] = biological target: DNA topoisomerase 2-alpha (Homo sapiens, UniProt P11388); experiment: Inhibition of human topoisomerase 2alpha
Sequence of DNA topoisomerase 2-alpha (P11388 whole entry): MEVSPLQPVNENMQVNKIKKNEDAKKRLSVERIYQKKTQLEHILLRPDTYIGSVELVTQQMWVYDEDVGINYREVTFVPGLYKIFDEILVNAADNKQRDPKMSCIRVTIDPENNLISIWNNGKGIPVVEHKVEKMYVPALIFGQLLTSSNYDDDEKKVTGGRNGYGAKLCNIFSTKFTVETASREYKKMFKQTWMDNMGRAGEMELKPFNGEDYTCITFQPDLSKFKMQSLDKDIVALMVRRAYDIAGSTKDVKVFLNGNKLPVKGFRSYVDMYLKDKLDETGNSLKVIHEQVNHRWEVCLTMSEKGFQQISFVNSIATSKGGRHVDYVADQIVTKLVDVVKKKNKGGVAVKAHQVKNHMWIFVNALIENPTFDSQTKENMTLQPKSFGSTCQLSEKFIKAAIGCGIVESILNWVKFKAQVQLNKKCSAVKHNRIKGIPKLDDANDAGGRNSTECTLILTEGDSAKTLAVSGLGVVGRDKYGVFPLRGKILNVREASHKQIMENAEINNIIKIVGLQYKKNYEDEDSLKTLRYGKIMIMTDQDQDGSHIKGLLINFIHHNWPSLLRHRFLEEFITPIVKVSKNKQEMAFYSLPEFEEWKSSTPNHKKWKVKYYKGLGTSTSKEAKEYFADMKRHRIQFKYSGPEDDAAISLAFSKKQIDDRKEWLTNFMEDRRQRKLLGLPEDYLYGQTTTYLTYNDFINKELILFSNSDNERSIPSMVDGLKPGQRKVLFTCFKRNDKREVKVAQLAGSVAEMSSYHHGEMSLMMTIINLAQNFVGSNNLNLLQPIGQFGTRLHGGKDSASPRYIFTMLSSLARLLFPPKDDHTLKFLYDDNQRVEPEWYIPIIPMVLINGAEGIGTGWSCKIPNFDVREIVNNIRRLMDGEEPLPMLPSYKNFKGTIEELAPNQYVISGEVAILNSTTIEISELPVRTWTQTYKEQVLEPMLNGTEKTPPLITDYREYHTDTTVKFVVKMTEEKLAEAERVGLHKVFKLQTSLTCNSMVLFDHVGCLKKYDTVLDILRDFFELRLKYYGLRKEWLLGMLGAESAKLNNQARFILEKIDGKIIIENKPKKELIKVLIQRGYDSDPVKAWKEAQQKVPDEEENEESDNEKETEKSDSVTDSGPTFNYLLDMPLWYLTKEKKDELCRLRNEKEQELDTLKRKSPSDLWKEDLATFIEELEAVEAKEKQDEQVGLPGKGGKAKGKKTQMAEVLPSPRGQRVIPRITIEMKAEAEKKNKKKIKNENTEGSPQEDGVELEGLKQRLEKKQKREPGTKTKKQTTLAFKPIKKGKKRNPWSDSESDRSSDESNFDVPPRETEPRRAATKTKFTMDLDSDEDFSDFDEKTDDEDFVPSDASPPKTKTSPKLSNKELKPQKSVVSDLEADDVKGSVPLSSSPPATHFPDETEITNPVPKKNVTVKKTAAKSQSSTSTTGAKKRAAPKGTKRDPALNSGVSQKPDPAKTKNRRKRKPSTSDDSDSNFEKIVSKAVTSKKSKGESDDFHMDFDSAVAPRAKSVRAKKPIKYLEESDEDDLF
Procedure, shortened: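 Human topoisomerase IIα decatenation activity was tested at a single concentration of 100 μM and reported as percent inhibition.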

[11] = biological target: T1, DNA gyrase (Staphylococcus aureus) (UniProt P0A0K8+P20831); experiment: Inhibition of Staphylococcus aureus DNA gyrase assessed as double-strand break at 20 uM using relaxed pBR322 as substrate by ethidium bromide-based gel electrophoresis; type: protein-complex assay
Procedure, shortened: (§2)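 S. aureus gyrase-mediated DNA cleavage: compound was incubated with enzyme and DNA, and products were resolved on an ethidium-stained gel into negatively supercoiled, nicked (single-strand break) and linear (double-strand break) forms. Lane fluorescence was corrected for differential band emission. Percent of each form was calculated, and enzyme-only cleavage was subtracted. Concentrations spanned 0.1 nM–200 μM, with a 20 μM single-point screen. Results are mean ± SD or range.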

[12] = biological target: T1, DNA gyrase (Staphylococcus aureus); experiment: Inhibition of Staphylococcus aureus DNA gyrase assessed as single-strand break at 20 uM using relaxed pBR322 as substrate by ethidium bromide-based gel electrophoresis; type: protein-complex assay; procedure, shortened: as §2
[13] = biological target: Topoisomerase IV (Staphylococcus aureus, UniProt P0C1U9+P0C1S7); experiment: as §1; type: protein-complex assay

Row | Compound | MIC [1] | MIC [2] | MIC [3] | MIC [4] | INH [5] | IC50 [6] | IC50 [7] | INH [8] | INH [9] | inhibition (INH) [10] | inhibition [11] | inhibition [12] | IC50 [13]
1 | COc1ccc2nccc(CC[C@H]3OC[C@H](NC(=O)C4CCN(C)CC4)CO3)c2c1 | > 64 mg/L | > 64 mg/L | > 64 mg/L | > 64 mg/L |  |  |  |  |  |  |  |  | 
2 | COc1ccc2nccc(CC[C@H]3OC[C@H](NC(=O)c4ccccc4Cl)CO3)c2c1 | > 256 mg/L | > 256 mg/L | > 256 mg/L | 256 mg/L (≈ 600 µM) |  |  |  |  |  |  |  |  | 
3 | COc1ccc2nccc(CC[C@H]3OC[C@H](NC(=O)[C@H]4CC[C@H](C)CC4)CO3)c2c1 | > 32 mg/L | 8 mg/L (≈ 19.4 µM) | 8 mg/L (≈ 19.4 µM) | 4 mg/L (≈ 9.7 µM) |  |  |  |  |  |  |  |  | 
4 | COc1ccc2nccc(CC[C@H]3OC[C@H](NC(=O)c4ccc5c(n4)NC(=O)CO5)CO3)c2c1 | > 64 mg/L | 0.125 mg/L (≈ 0.269 µM) | 0.125 mg/L (≈ 0.269 µM) | 0.125 mg/L (≈ 0.269 µM) | >200 µM | 0.19 µM | 0.04 µM | > 12 µM | >200 µM |  |  |  | 
5 | COc1ccc2nccc(CC[C@H]3OC[C@H](NC(=O)[C@H]4CC[C@H](O)CC4)CO3)c2c1 | > 64 mg/L | > 64 mg/L | > 64 mg/L | > 64 mg/L |  |  |  |  |  |  |  |  | 
6 | COc1ccc2nccc(CC[C@H]3OC[C@H](NC(=O)C4COc5ccccc5O4)CO3)c2c1 (some centres not stated) | > 64 mg/L | > 64 mg/L | > 64 mg/L | > 64 mg/L |  |  |  |  |  |  |  |  | 
7 | COc1ccc(C(=O)N[C@H]2CO[C@H](CCc3ccnc4ccc(OC)cc34)OC2)cc1 | 32 mg/L (≈ 75.7 µM) | 8 mg/L (≈ 18.9 µM) | 16 mg/L (≈ 37.9 µM) | 4 mg/L (≈ 9.47 µM) |  | 106 µM | 3.9 µM |  |  | Not Active |  |  | 
8 | COc1ccc2nccc(CC[C@H]3OC[C@H](NC(=O)[C@H]4CC[C@@H](N)CC4)CO3)c2c1 | > 64 mg/L | > 64 mg/L | > 64 mg/L | > 64 mg/L |  |  |  |  |  |  |  |  | 
9 | COc1ccc2nccc(CC[C@H]3OC[C@H](NC(=O)C4COc5ccccc5C4)CO3)c2c1 (some centres not stated) | > 64 mg/L | > 64 mg/L | > 64 mg/L | > 64 mg/L |  |  |  |  |  |  |  |  | 
10 | COc1ccc2nccc(CC[C@H]3OC[C@H](NC(=O)[C@H]4CC[C@@H](O)CC4)CO3)c2c1 | > 64 mg/L | > 64 mg/L | > 64 mg/L | > 64 mg/L |  |  |  |  |  |  |  |  | 
11 | COc1ccc2nccc(CC[C@H]3OC[C@H](NC(=O)c4cccc(Cl)c4)CO3)c2c1 | > 32 mg/L | 1 mg/L (≈ 2.34 µM) | 1 mg/L (≈ 2.34 µM) | 2 mg/L (≈ 4.68 µM) | <200 µM |  | 0.32 µM | > 3 µM | 50 µM |  | inactive | Active | Not Active
12 | COc1ccc2nccc(CC[C@H]3OC[C@H](NC(=O)c4ccc(C(C)(C)C)cc4)CO3)c2c1 | 2 mg/L (≈ 4.46 µM) | 1 mg/L (≈ 2.23 µM) | 1 mg/L (≈ 2.23 µM) | 0.25 mg/L (≈ 0.557 µM) | 8.4 µM | > 200 µM | 1.3 µM | 5.2 µM | 8.8 µM | Not Active | inactive | Active | 
13 | COc1ccc2nccc(CC[C@H]3OC[C@H](NC(=O)[C@H]4CC[C@H](N)CC4)CO3)c2c1 | > 64 mg/L | > 64 mg/L | > 64 mg/L | > 64 mg/L |  |  |  |  |  |  |  |  | 
14 | COc1ccc2nccc(CC[C@H]3OC[C@H](NC(=O)c4ccc(C)cc4)CO3)c2c1 | > 32 mg/L | 1 mg/L (≈ 2.46 µM) | 2 mg/L (≈ 4.92 µM) | 1 mg/L (≈ 2.46 µM) | 18 µM |  | 0.41 µM | > 30 µM | 17 µM | Not Active | inactive | Active | Not Active
15 | COc1ccc2nccc(CC[C@H]3OC[C@H](NC(=O)c4ccc(C(F)(F)F)cc4)CO3)c2c1 | > 64 mg/L | ≤ 0.5 mg/L | ≤ 0.5 mg/L | 0.25 mg/L (≈ 0.543 µM) | 6.8 µM | > 200 µM | 1.1 µM | > 30 µM | 8.9 µM | Not Active | inactive | Active | 
16 | COc1ccc2nccc(CC[C@H]3OC[C@H](NC(=O)c4ccc(F)cc4)CO3)c2c1 | > 256 mg/L | > 256 mg/L | > 256 mg/L | > 256 mg/L |  |  |  |  |  |  |  |  | 
17 | COc1ccc2nccc(CC[C@H]3OC[C@H](NC(=O)c4ccccc4)CO3)c2c1 | > 256 mg/L | 8 mg/L (≈ 20.4 µM) | 4 mg/L (≈ 10.2 µM) | 8 mg/L (≈ 20.4 µM) |  |  |  |  |  |  |  |  | 
18 | COc1ccc2nccc(CC[C@H]3OC[C@H](NC(=O)c4ccccn4)CO3)c2c1 | > 256 mg/L | > 256 mg/L | > 256 mg/L | > 256 mg/L |  |  |  |  |  |  |  |  | 
19 | COc1ccc2nccc(CC[C@H]3OC[C@H](NC(=O)C4(C)CCCCC4)CO3)c2c1 | > 64 mg/L | > 64 mg/L | > 64 mg/L | > 64 mg/L |  |  |  |  |  |  |  |  | 
20 | COc1ccc2nccc(CC[C@H]3OC[C@H](NC(=O)c4ccc(C#N)cc4)CO3)c2c1 |  | > 8 mg/L |  | > 8 mg/L |  |  |  |  |  |  |  |  | 
21 | COc1ccc2nccc(CC[C@H]3OC[C@H](NC(=O)c4ccc(Cl)c(Cl)c4)CO3)c2c1 | > 32 mg/L | 0.125 mg/L (≈ 0.271 µM) | 0.5 mg/L (≈ 1.08 µM) | 0.125 mg/L (≈ 0.271 µM) |  | > 200 µM | 0.59 µM |  |  |  | inactive | Active | 
22 | COc1ccc2nccc(CC[C@H]3OC[C@H](NC(=O)C4Cc5ccccc5CO4)CO3)c2c1 (some centres not stated) | > 64 mg/L | > 64 mg/L | > 64 mg/L | > 64 mg/L |  |  |  |  |  |  |  |  | 
23 | COc1ccc2nccc(CC[C@H]3OC[C@H](NC(=O)c4ccc5c(c4)NC(=O)CO5)CO3)c2c1 | > 64 mg/L | 0.25 mg/L (≈ 0.539 µM) | 0.5 mg/L (≈ 1.08 µM) | 0.25 mg/L (≈ 0.539 µM) | >200 µM | 0.89 µM | 0.06 µM |  | >200 µM |  |  |  | 
24 | COc1ccc2nccc(CC[C@H]3OC[C@H](NC(=O)c4ccc5c(n4)NC(=O)CS5)CO3)c2c1 | > 64 mg/L | 0.03 mg/L (≈ 0.0624 µM) | 0.03 mg/L (≈ 0.0624 µM) | 0.06 mg/L (≈ 0.125 µM) | >200 µM | 0.3 µM | 0.17 µM | > 3 µM | >200 µM |  |  |  | 
25 | COc1ccc2nccc(CC[C@H]3OC[C@H](NC(=O)C4CCCCC4)CO3)c2c1 | 32 mg/L (≈ 80.3 µM) | 8 mg/L (≈ 20.1 µM) | 8 mg/L (≈ 20.1 µM) | 8 mg/L (≈ 20.1 µM) |  |  |  |  |  |  |  |  | 
26 | COc1ccc2nccc(CC[C@H]3OC[C@H](NC(=O)C4CCNCC4)CO3)c2c1 | > 64 mg/L | > 64 mg/L | > 64 mg/L | > 64 mg/L |  |  |  |  |  |  |  |  | 
27 | COc1ccc2nccc(CC[C@H]3OC[C@H](NC(=O)c4cccnc4)CO3)c2c1 | 128 mg/L (≈ 325 µM) | 128 mg/L (≈ 325 µM) | 128 mg/L (≈ 325 µM) | 256 mg/L (≈ 651 µM) |  |  |  |  |  |  |  |  | 
28 | COc1ccc2nccc(CC[C@H]3OC[C@H](NC(=O)CC4CCCCC4)CO3)c2c1 | > 64 mg/L | > 64 mg/L | > 64 mg/L | > 64 mg/L |  |  |  |  |  |  |  |  | 
